# Source: PubChem BioAssay
# MC4R barr agon: activates human MC4R beta-arrestin recruitment | P32245 | U2OS MC4R beta-arrestin complementation, luminescence; percent of melanotan II response, DMSO zero | activation, % at 8.9 µM | 0.98% of 360,000 active;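 active = activation above a per-plate cutoff, the mean activation of sample wells on that plate plus 3 SD, cut at about 8% in these data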
# ABHD5-PLIN5 inh: inhibitors of human ABHD5-perilipin-5 interaction. Split G. princeps luciferase complementation, luminescence, 4 h. 0.78% of 360,000 active. inhibition, % at 4 µM;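 active = inhibition above the mean inhibition across every tested compound plus 3 SD, cut at about 22% in these data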;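 also: 0% = DMSO only wells and the 100% control is not disclosed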
# Target sequence (Q00G26 whole entry, looked up): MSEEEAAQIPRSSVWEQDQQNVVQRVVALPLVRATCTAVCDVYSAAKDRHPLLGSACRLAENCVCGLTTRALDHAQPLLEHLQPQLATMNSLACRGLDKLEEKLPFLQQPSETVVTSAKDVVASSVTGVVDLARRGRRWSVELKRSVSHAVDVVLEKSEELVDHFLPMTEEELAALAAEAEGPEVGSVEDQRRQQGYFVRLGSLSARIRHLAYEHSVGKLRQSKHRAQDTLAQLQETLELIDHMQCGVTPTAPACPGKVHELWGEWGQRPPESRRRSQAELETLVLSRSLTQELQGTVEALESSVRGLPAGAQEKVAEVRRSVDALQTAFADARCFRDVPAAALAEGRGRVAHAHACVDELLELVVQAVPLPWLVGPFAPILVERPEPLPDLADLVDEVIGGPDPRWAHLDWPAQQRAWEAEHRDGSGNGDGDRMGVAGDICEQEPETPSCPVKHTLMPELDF
# Target sequence (Q8WTS1 whole entry, looked up): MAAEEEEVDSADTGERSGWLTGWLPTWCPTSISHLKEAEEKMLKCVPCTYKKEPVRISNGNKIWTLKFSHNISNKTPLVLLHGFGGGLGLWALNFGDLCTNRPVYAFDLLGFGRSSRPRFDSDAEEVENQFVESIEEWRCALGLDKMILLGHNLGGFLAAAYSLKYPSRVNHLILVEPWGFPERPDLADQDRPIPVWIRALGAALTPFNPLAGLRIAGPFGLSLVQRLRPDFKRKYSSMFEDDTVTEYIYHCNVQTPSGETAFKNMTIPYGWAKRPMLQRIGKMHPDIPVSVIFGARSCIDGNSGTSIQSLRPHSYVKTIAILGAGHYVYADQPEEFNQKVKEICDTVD
# PfG6PD inh: PfG6PD (Plasmodium falciparum) enzyme inhibition; PfGluPho enzyme, NADPH resazurin-diaphorase fluorescence; 0.78% of 350,000 active; AID 504690; inhibition, % at 20 µM;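 active = inhibition reaching at least a set limit at 20 µM in the primary screen, cut at about 59% in these data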;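 also: 0% = DMSO wells with substrate and 100% = DMSO wells lacking glucose-6-phosphate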
# MC4R antag cAMP: antagonists of human melanocortin 4 receptor (MC4R); P32245; MC4R-expressing cells, MTII-stimulated cAMP, LANCE TR-FRET; inhibition, % at 6.5 µM; 0.48% of 360,000 active;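 active = inhibition above its plate's cutoff, the mean of tested wells on that plate plus 3 SD, cut at about 29% in these data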;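 also: 0% = Melanotan II alone and 100% = Melanotan II plus saturating MCL0020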
#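 Material: U2OS-MC4R stable cell line | Reagent: Melanotan II challenge after compound preincubation | Doses: One concentration, 6.5 µM nominal | Incubation: 30-min compound preincubation, 1-h Melanotan II challenge, 1-h detection, room temperature | Signal: TR-FRET cAMP assay | Replicates: One well per compound, no replicates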
# Beta2AR agonist: activates human beta-2 adrenergic receptor causing internalization; P07550; AID 504454; Am2.2-beta2AR cells, FAP receptor internalization, flow cytometry; 0.43% of 340,000 active; response, % (concentration not given with the values);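 active = response above a set limit, near 3 SD of response in nonfluorescent compounds, cut at about 42% in these data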
# MC4R barr ag: human MC4R beta-arrestin agonism confirmation; 31% of 2,400 active; activation, % at 8.9 µM; shares compounds with MC4R barr agon; AID 602192; U2OS MC4R beta-arrestin recruitment, luminescence; scaled DMSO 0%, Melanotan II 100%;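 active = mean activation across replicates above the hit cutoff set in the earlier primary screen, cut at about 8% in these data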
# MOR DOR agonist: counter-screen for MC4R agonists: agonists of mu-delta opioid heterodimer. shares compounds with MC4R barr agon. U2OS PathHunter beta-arrestin, beta-gal luminescence; percent of deltorphin B response, DMSO zero. activation, % at 9.2 µM. 5.8% of 2,400 active;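 active = mean activation across replicates exceeds the hit threshold derived in the earlier primary screen, cut at about 18% in these data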;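 also: 100% = deltorphin B at 0.9 µM final and 0% = DMSO alone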
# * marks the source's active call; other numbers are inactive results; . = no result shown. A selection: hits, their analogues and other compounds. The true share with any hit is near 3%.
SMILES,MC4R barr agon,ABHD5-PLIN5 inh,PfG6PD inh,MC4R antag cAMP,Beta2AR agonist,MC4R barr ag,MOR DOR agonist
Cc1nc(Nc2ccc(F)cc2)nc(Nc2ccc(F)cc2)c1[N+](=O)[O-],13.2*,-2.9,-4.7,10.1,6.0,5.5,3.2
CC(C)Oc1ccc(C(=O)OCC(=O)NC(=O)NC2CCCC2)cc1,0.9,-3.9,12.4,-1.2,-4.0,.,.
CCN(c1ccc(OC)cc1)S(=O)(=O)c1nnc(NC(=O)C2CCCCC2)s1,11.6*,-5.5,14.4,4.0,0.3,1.1,7.2
CCOc1ccc(OCCSc2nc3ccccc3c(=O)[nH]2)cc1,9.6*,0.5,-1.9,1.1,0.6,0.3,6.9
Cc1ccc(Sc2nnc(-c3ccccc3)cc2C#N)cc1,13.0*,-5.9,-8.7,4.1,4.2,2.8,5.6
COc1ccc2nc3cc(Cl)ccc3c(C#N)c2c1,-1.8,-0.4,3.4,5.1,-0.3,.,.
CCN(c1ccc(Cl)cc1)S(=O)(=O)c1nnc(NC(=O)C(C)C)s1,10.1*,-2.8,-13.3,-3.6,2.8,0.8,6.1
O=C(O)c1ccccc1N=Cc1c(O)n(-c2nccs2)c(=O)c2ccccc12,0.3,-2.1,10.8,1.7,-1.2,.,.
O=C(CC1c2ccccc2Oc2ccccc21)Nc1ccccc1C(F)(F)F,16.6*,-0.1,-2.5,5.3,1.1,4.4,8.3
CCOC(=O)C1=CC[C@@H](c2ccccc2)N(S(=O)(=O)c2ccc(C)cc2)[C@H]1C,.,0.5,.,.,.,.,.
Cc1ccc(C(=O)N/C(N)=N/c2nc3ccccc3o2)cc1,15.8*,2.4,-14.8,-4.3,-4.8,3.7,2.2
O=C(CCCCn1c(=O)c2ccccc2n(Cc2ccc(F)cc2Cl)c1=O)NCc1ccco1,11.1*,3.1,-7.0,5.0,-10.1,1.1,4.3
Cc1cccc(NC(=S)N/N=C/c2cccc([N+](=O)[O-])c2)c1,-1.6,-4.6,8.2,-6.0,-0.7,.,.
COc1ccc2c(c1)[nH]c1c(=O)n(/N=C/C3C(C)C=C(C)CC3C)c(=O)[nH]c12 (configuration not stated),-0.7,-1.6,-11.8,5.3,8.0,.,.
COc1cccc(-c2cnc3c(NC=O)cc(-c4cccc(NC(C)=O)c4)cn23)c1,11.6*,-2.9,.,-5.8,.,12.1*,2.2
Cc1cc(C)cc(-n2c3ccc(NC(=S)NC4CCCCC4)cc3c(=O)n2C)c1,4.1,-8.5,.,9.8,.,.,.
CCC1CCCCN1C(=O)CSc1nnc(N)s1 (configuration not stated),-0.2,1.0,12.2,-2.5,-3.1,.,.
CCCCCc1c2c(cc(O)c1C(=O)O)OC(=O)c1c(cc(OC)cc1C(=O)CCCC)O2,11.4*,0.9,-24.7,23.6,-1.7,4.4,2.5
c1ccc2c(c1)[nH]c1c(N3CCOCC3)ncnc12,-0.1,-1.2,11.2,3.1,-1.3,.,.
CC(=O)Nc1ccc(NC(=S)NC(=O)c2ccc(-c3ccccc3)cc2)cc1,36.2*,-1.3,13.1,6.3,-5.7,3.7,5.7
Cc1ccc(NCC(=O)N/N=C/c2cccc(Oc3ccccc3)c2)cc1,23.6*,-16.3,5.0,-0.7,7.3,3.7,3.3
CCOC(=O)c1ccc(NC(=O)c2cccc(S(=O)(=O)N3CCOCC3)c2)cc1,-2.0,-1.1,18.2,8.1,18.3,.,.
COCCNc1nnc(SC(C)C(=O)Nc2ccc(-c3nc4ccc(C)cc4s3)cc2)s1 (configuration not stated),14.6*,6.8,7.2,12.3,9.7,7.2,5.1
COc1ccc(NCc2ccccc2[N+](=O)[O-])cc1OC,-1.8,-7.1,34.0,-1.9,-7.8,.,.
COc1ccc(-c2c[n+](CC(=O)OC3CC(C)CCC3C(C)C)c3n2CCC3)cc1 (configuration not stated),5.1,10.6,6.7,-0.1,-8.6,.,.
CC(=O)Nc1ccc(S(=O)(=O)NNC(=O)COc2cc(C)ccc2C(C)C)cc1,-0.8,2.9,8.7,13.2,-1.6,.,.
Cc1cccc(NCC(=O)N/N=C\c2cccc(Oc3ccccc3)c2)c1,11.9*,-6.2,20.4,-1.9,-7.0,3.3,3.6
